Active and inactive are the calls of the source. The rule behind the calls is not given here.

Assay [1] concerns the target T1, Muscarinic acetylcholine receptor M1 (Homo sapiens, UniProt P11229).
T1 sequence (P11229 whole entry): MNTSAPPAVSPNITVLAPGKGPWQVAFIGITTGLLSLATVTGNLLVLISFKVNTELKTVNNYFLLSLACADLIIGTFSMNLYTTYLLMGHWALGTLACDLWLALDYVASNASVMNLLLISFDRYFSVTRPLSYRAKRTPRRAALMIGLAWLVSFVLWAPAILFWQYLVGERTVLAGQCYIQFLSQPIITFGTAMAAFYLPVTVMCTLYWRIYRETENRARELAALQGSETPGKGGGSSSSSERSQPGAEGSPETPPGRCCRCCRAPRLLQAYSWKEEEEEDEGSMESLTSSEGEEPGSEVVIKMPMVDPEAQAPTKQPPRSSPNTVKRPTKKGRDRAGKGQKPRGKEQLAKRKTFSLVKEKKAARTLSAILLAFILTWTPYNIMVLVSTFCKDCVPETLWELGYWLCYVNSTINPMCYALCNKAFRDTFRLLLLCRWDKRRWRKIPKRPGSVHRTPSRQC
As to the kind of experiment: Displacement of [3H]N-methyl-scopolamine bromide from human recombinant muscarinic M1 receptor expressed in HEK293T cell membranes after 1 hr by liquid scintillation counting method. Format: cell-based, HEK-293T.

Assay [2] has as its target T2, Muscarinic acetylcholine receptor M2 (Homo sapiens, UniProt P08172).
T2 sequence (P08172 whole entry): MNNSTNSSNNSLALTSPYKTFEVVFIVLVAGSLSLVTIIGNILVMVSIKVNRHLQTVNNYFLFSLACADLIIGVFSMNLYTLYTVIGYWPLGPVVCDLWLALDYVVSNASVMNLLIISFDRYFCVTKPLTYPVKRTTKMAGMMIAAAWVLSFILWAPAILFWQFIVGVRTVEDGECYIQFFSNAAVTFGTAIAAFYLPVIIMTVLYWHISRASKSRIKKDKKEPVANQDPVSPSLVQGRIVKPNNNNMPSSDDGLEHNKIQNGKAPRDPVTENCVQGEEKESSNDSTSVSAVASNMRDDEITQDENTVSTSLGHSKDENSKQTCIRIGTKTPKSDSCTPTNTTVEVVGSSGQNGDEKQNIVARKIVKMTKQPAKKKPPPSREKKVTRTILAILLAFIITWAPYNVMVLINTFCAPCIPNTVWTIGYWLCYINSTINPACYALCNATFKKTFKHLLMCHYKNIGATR
As to the kind of experiment: Displacement of [3H]N-methyl-scopolamine bromide from human recombinant muscarinic M2 receptor expressed in HEK293T cell membranes after 1 hr by liquid scintillation counting method. Details: species or system HEK-293T. A general note: Displacement assays read how much labelled ligand stays bound in the presence of the test substance.

Assay [3] concerns the target Muscarinic acetylcholine receptor M3 (Homo sapiens, UniProt P20309). As to the kind of experiment: Displacement of [3H]N-methyl-scopolamine bromide from human recombinant muscarinic M3 receptor expressed in HEK293T cell membranes after 1 hr by liquid scintillation counting method. Format: cell-based, HEK-293T.
Assay [4] concerns the target T2, Muscarinic acetylcholine receptor M2. As to the kind of experiment: Agonist activity at human recombinant muscarinic M2 receptor co-expressed with Galphaqi5-HA in African green monkey COS7 cells assessed as IP accumulation after 2 hrs in presence of myo-[3H]inositol by liquid scintillation counting method. The assay is classed as functional.
Assay [5] concerns the target T3, Muscarinic acetylcholine receptor M2 (Homo sapiens) (UniProt P08172).
T3 sequence (whole entry): T2 sequence (P08172 whole entry)
In words: Agonist activity at human recombinant muscarinic M2 receptor co-expressed with Galphaqi5-HA in African green monkey COS7 cells assessed as IP accumulation after 2 hrs in presence of myo-[3H]inositol by liquid scintillation counting method relative to carbachol. Format: functional.

The target of assay [6] is T3, Muscarinic acetylcholine receptor M2 (Homo sapiens). In words: Agonist activity at human recombinant muscarinic M2 receptor co-expressed with Galphaqi5-HA in African green monkey COS7 cells assessed as IP accumulation at 100 uM after 2 hrs in presence of myo-[3H]inositol by liquid scintillation counting method relative to carbachol. The assay is classed as functional.

Assay [7] has the same target. As to the kind of experiment: Agonist activity at Gi/o coupled recombinant human M2 mAChR expressed in CHO-FlpIn cells assessed as IP-one accumulation after 40 mins by HTRF assay. Format: cell-based. In a few lines: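 Stably transfected CHO-FlpIn whole cells, 20000/well, grown overnight at 37 °C with 5% CO2. Cells were washed with PBS, then held 60 min at 37 °C in HEPES stimulation buffer with 50 mM LiCl, pH 7.4. ACh or test ligand was added and incubated 40 min.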
In general terms: In TR-FRET formats the signal depends on donor and acceptor labels being close together.

Assay [8] deals with Neuronal acetylcholine receptor; alpha4/beta2 (Homo sapiens, UniProt P17787+P43681). As to the kind of experiment: Displacement of [3H]cytisine from alpha4beta2 nAChR expressed in human recombinant SH-SY5Y cell membranes after 120 mins.
Sequence of Neuronal acetylcholine receptor; alpha4/beta2 (P17787 whole entry): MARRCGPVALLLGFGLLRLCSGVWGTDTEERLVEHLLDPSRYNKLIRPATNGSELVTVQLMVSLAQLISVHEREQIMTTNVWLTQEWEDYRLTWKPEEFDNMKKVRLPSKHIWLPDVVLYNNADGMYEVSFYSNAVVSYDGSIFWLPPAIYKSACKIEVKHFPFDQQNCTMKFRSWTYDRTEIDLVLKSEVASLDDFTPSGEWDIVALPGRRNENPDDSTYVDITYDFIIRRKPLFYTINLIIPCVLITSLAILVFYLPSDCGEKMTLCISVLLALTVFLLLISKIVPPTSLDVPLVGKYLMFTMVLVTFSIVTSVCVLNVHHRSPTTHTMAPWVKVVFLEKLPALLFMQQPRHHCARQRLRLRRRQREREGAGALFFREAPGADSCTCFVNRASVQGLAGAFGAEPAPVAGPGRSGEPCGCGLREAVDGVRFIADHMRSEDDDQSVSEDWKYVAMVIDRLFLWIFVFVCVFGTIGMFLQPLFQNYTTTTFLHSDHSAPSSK
Sequence of Neuronal acetylcholine receptor; alpha4/beta2 (P43681 whole entry): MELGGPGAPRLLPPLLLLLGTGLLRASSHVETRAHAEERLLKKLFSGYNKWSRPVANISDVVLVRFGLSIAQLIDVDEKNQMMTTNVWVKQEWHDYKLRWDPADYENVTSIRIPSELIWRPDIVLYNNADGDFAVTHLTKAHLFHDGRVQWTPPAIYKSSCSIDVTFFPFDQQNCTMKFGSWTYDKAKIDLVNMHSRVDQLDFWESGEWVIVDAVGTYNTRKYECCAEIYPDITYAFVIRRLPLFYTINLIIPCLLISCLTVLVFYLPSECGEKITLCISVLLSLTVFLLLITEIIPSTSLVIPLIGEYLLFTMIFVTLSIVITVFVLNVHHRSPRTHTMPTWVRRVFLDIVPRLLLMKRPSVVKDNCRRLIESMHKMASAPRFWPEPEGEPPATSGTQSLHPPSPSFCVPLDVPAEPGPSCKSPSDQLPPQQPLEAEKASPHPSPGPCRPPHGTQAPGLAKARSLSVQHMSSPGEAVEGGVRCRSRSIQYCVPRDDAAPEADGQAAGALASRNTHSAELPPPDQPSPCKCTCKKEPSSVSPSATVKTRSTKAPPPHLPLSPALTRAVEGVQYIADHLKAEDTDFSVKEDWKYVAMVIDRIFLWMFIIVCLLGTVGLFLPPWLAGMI

Sequence of Muscarinic acetylcholine receptor M3 (P20309 whole entry): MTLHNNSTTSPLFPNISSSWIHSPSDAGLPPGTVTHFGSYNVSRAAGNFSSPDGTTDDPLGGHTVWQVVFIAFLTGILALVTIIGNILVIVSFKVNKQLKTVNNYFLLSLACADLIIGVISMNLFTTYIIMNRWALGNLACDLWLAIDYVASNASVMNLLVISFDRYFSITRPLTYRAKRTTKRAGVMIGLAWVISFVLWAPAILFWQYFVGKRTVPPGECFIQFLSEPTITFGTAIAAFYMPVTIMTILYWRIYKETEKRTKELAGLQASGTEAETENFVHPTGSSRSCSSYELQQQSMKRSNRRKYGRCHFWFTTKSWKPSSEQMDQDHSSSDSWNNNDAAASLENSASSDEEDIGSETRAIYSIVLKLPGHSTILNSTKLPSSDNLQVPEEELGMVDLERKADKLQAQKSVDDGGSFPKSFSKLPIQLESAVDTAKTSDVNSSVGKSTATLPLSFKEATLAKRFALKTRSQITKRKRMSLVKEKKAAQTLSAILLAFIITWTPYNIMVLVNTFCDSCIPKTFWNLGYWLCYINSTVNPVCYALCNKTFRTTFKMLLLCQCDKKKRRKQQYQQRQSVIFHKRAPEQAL

With `C[N+](C)(C)C1CCc2ccc3ccoc3c2C1` (centres undefined), the figures for the Ki in assay [1], in assay [2] and in assay [3] were 0.38 µM, 0.79 µM and 0.69 µM, respectively. The concentration giving a half-maximal response (EC50) in assay [4] came out at 2.3 µM. The Emax in assay [5] was -8.3%.

`C[N+](C)(C)CC#CCOC1=NOCC1`: the inhibition constant Ki in assay [1] was 0.35 µM; in assay [2] it was 0.0049 µM; in assay [3], 0.55 µM. In assay [4], the EC50 was determined as 0.00028 µM. For the same compound, in assay [5], the Emax worked out at 125%.

As for `COc1cccc2c1CC(N(C)C)CC2` (centres undefined), the figures for the Ki in assay [1], in assay [2] and in assay [3] were 2 µM, 1.2 µM and 0.83 µM, respectively.

As to `CN(C)C1CCc2cccc(O)c2C1` (centres undefined), the Ki in assay [1] was greater than 50 µM; in assay [2] it was greater than 50 µM; in assay [3] it was 28 µM.

In the case of `COc1cccc2c1CC(C[N+](C)(C)C)CC2` (centres undefined), the values for the inhibition constant (Ki) in assay [1], in assay [2] and in assay [3] were 1.8 µM, 1.3 µM and 3.9 µM, respectively.

For `COc1ccccc1C[N+](C)(C)C`, the Ki is 26 µM in assay [1], greater than 50 µM in assay [2] and greater than 50 µM in assay [3]. The concentration for a half-maximal effect (EC50) in assay [4] stood at 18 µM. The Emax in assay [5] was determined as 51%.

`COc1ccc(F)c(CC[N+](C)(C)C)c1`: the inhibition constant (Ki) in assay [1] was found to be 7.1 µM; in assay [2], 0.98 µM; in assay [3], 14 µM. Moreover, in assay [4], the half-maximal effective concentration (EC50) came out at 23 µM. The Emax in assay [5] is 44%.

Take `COc1cccc2c1C[N+](C)(C)CC2`: the inhibitory constant (Ki) in assay [1] came to 17 µM; in assay [2], 6.3 µM; in assay [3], 5.8 µM.

Regarding `C[N+](C)(C)CCc1cccc(OC(F)(F)F)c1`, the Ki amounted to 7.8 µM in assay [1], 9.2 µM in assay [2] and 11 µM in assay [3]. Also, in assay [6], the Emax was less than 10%.

Regarding `CCOc1cccc(CC[N+](C)(C)C)c1`, the inhibitory constant (Ki) came out at 42 µM in assay [1], 27 µM in assay [2] and 43 µM in assay [3]. Besides, in assay [6], the Emax is 40%.

In the case of `C[N+](C)(C)C1CCc2cccc(O)c2C1` (centres undefined), the inhibitory constant (Ki) amounted to 2.9 µM in assay [1], 4.2 µM in assay [2] and 16 µM in assay [3].

For the compound `COc1cccc(C#CC[N+](C)(C)C)c1`, the inhibition constant Ki in assay [1] came to 20 µM; in assay [2], 50 µM; in assay [3], 20 µM.

As to `CN1CCCC(OCc2cccnc2)C1` (centres undefined), the Ki stood at 20 µM in assay [1], 46 µM in assay [2] and 42 µM in assay [3]. Also, the EC50 in assay [4] was 50 µM. The Emax in assay [5] amounted to 33%.

`C[N+](C)(C)CCc1cccc(O)c1`: the Ki amounted to 20 µM in assay [1], 14 µM in assay [2] and 13 µM in assay [3]. Also, the EC50 in assay [4] was found to be 10 µM. In addition, in assay [5], the Emax is 44%.

For `CC(=O)OCC[N+](C)(C)C`, the result in assay [7] was inactive.

Regarding `C[N+]1(C)CCC(OCc2nccs2)C1` (centres undefined), the results for the Ki in assay [1], in assay [2] and in assay [3] were 6.1 µM, 10 µM and 12 µM, respectively. Besides, the EC50 in assay [4] came to 10 µM. Moreover, in assay [5], the Emax worked out at 28%.

`CNCCc1cccc(OC)c1`: the figures for the Ki in assay [1], in assay [2] and in assay [3] were 0.74 µM, 1 µM and 0.78 µM, respectively. Also, the EC50 in assay [4] was 8.2 µM. In addition, in assay [5], the Emax is -12%.

Consider `c1csc(COC2CCNC2)n1` (centres undefined), for which the results for the inhibition constant (Ki) in assay [1], in assay [2] and in assay [3] were 4.2 µM, 6 µM and 4.1 µM, respectively. Besides, the EC50 in assay [4] stood at 9.9 µM. The Emax in assay [5] is 74%.

In the case of `COc1cccc(C(O)C[N+](C)(C)C)c1` (centres undefined), the inhibition constant Ki in assay [1] stood at 13 µM; in assay [2], 29 µM; in assay [3] it was 12 µM. Besides, the Emax in assay [6] was less than 10%.

Turning to `COc1cccc2c1CCC(C[N+](C)(C)C)C2` (centres undefined), the Ki was 17 µM in assay [1], 14 µM in assay [2] and 25 µM in assay [3].

Regarding `C[N+](C)(C)CCCc1ccc2ccoc2c1`, the results for the Ki in assay [1], in assay [2] and in assay [3] were 0.063 µM, 0.23 µM and 0.14 µM, respectively. In addition, in assay [4], the EC50 was 0.027 µM. Also, the Emax in assay [5] amounted to 12%.

In the case of `COc1cccc(C2CC2C[N+](C)(C)C)c1` (centres undefined), the figures for the Ki in assay [1], in assay [2] and in assay [3] were 7.3 µM, 15 µM and 8.7 µM, respectively.

For the compound `COc1cccc(C(=O)C[N+](C)(C)C)c1`, the inhibition constant Ki in assay [1] is 0.17 µM; in assay [2] it was 2.4 µM; in assay [3], 0.21 µM. Further, in assay [6], the Emax was less than 10%.

As for `COc1cccc2c1CC([N+](C)(C)C)CC2` (centres undefined), the Ki in assay [1] was 1 µM; in assay [2], 0.93 µM; in assay [3] it was 2 µM.

As to `COc1cccc2c1CC[N+](C)(C)C2`, the inhibition constant Ki in assay [1] was 14 µM; in assay [2], 26 µM; in assay [3] it was 24 µM.

As to `c1cncc(COCC2CCNC2)c1` (centres undefined), the Ki in assay [1] worked out at 18 µM; in assay [2] it was 11 µM; in assay [3], 36 µM; in assay [8], 0.2 µM. For the same compound, in assay [4], the concentration for a half-maximal effect (EC50) turned out to be 29 µM. The Emax in assay [5] turned out to be 74%.

As to `COc1ccccc1CC[N+](C)(C)C`, the values for the inhibition constant Ki in assay [1], in assay [2] and in assay [3] were 4.9 µM, 5.7 µM and 4.7 µM, respectively. In assay [4], the EC50 is 9.1 µM. Further, the Emax in assay [5] is 21%.

For the compound `COc1cccc(/C=C/C[N+](C)(C)C)c1`, the inhibitory constant (Ki) in assay [1] is 16 µM; in assay [2], 22 µM; in assay [3], 21 µM.

With `CN1CCC(COCc2cccnc2)C1` (centres undefined), the figures for the inhibitory constant (Ki) in assay [1], in assay [2] and in assay [3] were 38 µM, 39 µM and 75 µM, respectively. Also, the half-maximal effective concentration (EC50) in assay [4] was greater than 100 µM. For the same compound, the Emax in assay [6] was found to be 38%.

As to `C[N+](C)(C)CCc1ccc2ccoc2c1`, the results for the Ki in assay [1], in assay [2] and in assay [3] were 0.023 µM, 0.14 µM and 0.041 µM, respectively. Also, the half-maximal effective concentration (EC50) in assay [4] came out at 0.22 µM. Also, in assay [5], the Emax was -14%.

Consider `COc1cccc2c1CCC([N+](C)(C)C)C2` (centres undefined), for which the Ki stood at 2.5 µM in assay [1], 4.4 µM in assay [2] and 4 µM in assay [3].

For `c1cncc(COC2CCCNC2)c1` (centres undefined), the inhibitory constant (Ki) is 10 µM in assay [1], 17 µM in assay [2], 10 µM in assay [3] and 0.0016 µM in assay [8]. The EC50 in assay [4] came to 13 µM. Also, the Emax in assay [5] is 60%.

Take `C[N+](C)(C)CCc1cccc(Cl)c1`: the figures for the inhibitory constant (Ki) in assay [1], in assay [2] and in assay [3] were 4.5 µM, 4.8 µM and 5.8 µM, respectively. Moreover, the Emax in assay [6] was less than 10%.

Broadly, the Ki is the equilibrium dissociation constant of an inhibitor or competing ligand from its target. What is called EC50 is the concentration at which the effect is half-maximal. For orientation: Emax means the greatest response seen or fitted, relative to the assay's reference.

For the origin of these results see ChEMBL document CHEMBL4024758, “Structure-Based Design and Discovery of New M2 Receptor Agonists” (J Med Chem, 2017).
